According to ChEMBL document CHEMBL1212935 (J Med Chem, 2010):
Active and inactive are the calls of the source. No cut-off for these calls is given here.

What was measured:
Cannabinoid receptor 1 = Cannabinoid receptor 1 (Homo sapiens, UniProt P21554); assay: biochemical; assay type: cell-based, HEK293
Cannabinoid receptor 2 [1] = molecular target: T1, Cannabinoid receptor 2 (Homo sapiens, UniProt P34972); assay: Displacement of [3H]CP-55940 from human CB2 receptor expressed in HEK cells; assay type: cell-based, HEK293
T1 sequence (P34972 whole entry): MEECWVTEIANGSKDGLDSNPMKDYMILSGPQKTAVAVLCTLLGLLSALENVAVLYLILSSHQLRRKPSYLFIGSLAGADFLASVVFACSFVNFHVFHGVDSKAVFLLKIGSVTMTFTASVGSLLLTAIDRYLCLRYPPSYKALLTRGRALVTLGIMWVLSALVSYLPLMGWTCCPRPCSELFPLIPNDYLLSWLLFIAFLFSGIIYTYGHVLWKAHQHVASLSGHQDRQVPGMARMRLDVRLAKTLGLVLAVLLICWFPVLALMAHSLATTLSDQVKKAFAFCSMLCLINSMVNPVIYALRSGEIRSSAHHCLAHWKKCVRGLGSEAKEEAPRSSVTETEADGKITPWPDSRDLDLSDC

Homo sapiens = species: Homo sapiens; assay: Selectivity ratio of Ki for human CB1 receptor to Ki for human CB2 receptor
Mus musculus [2] = assay: Antinociceptive activity in mouse hind paw assessed as inhibition of formalin-induced nociceptive behavior at 1 mg/kg, ip administered 15 mins prior to formalin challenge; assay type: functional, organism-based; design: dose 1 mg/kg
How it was run: (§1)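 Mice received ip compound in 20% DMSO in 0.9% NaCl, groups of 8-10, one treatment per animal. Formalin (1.25% in saline, 30 μL) was injected into the dorsal hind paw 15 min later. A blinded observer timed lifting, favoring, licking, shaking and flinching over 0-10 min (early phase) and 20-60 min (late phase). Mean ± SEM; ANOVA with Dunnett's test.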

Cannabinoid receptor 2 [3] = molecular target: T1, Cannabinoid receptor 2; assay: Antagonist activity at human CB2 receptor expressed in CHO cells assessed as inhibition of forskolin-stimulated cAMP level by [35S]GTPgammaS binding assay; assay type: functional, cell-based
How it was run: (§2)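 CHO cells stably carrying human CB2 (DMEM/F12 with 10% FBS and G418 400 μg/mL, 37 °C, 5% CO2); membranes scraped and pelleted. [35S]GTPγS 0.1 nM with GDP 30 μM, 50 μg membrane protein, in Tris/NaCl/BSA buffer with 5 mM MgCl2, 1 mM DTT and 1 mM EDTA; 60 min at 30 °C. Nonspecific binding with 30 μM GTPγS. Filtration, then scintillation counting.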

Mus musculus [4] = assay: Antinociceptive activity in mouse hind paw assessed as inhibition of formalin-induced nociceptive behavior at 1 to 3 mg/kg, ip administered 15 mins prior to formalin challenge; assay type: functional, organism-based
How it was run: as §1

Cannabinoid receptor 2 [5] = molecular target: T1, Cannabinoid receptor 2; assay: Antagonist activity at human CB2 receptor expressed in CHO cells assessed as inhibition of forskolin-stimulated cAMP level at < 100 uM by [35S]GTPgammaS binding assay; assay type: functional, cell-based
Cannabinoid receptor 2 [6] = molecular target: T1, Cannabinoid receptor 2; assay: Antagonist activity at human CB2 receptor expressed in CHO cells assessed as inhibition of forskolin-stimulated cAMP level up to 20 uM by [35S]GTPgammaS binding assay; assay type: functional, cell-based
How it was run: as §2

CYP3A4 = CYP3A4 (Homo sapiens, UniProt P08684); assay: Inhibition of CYP3A4 after 1 hr assessed as residual activity; assay type: ADME; conditions: read-out: Activity
Sequence of CYP3A4 (P08684 whole entry): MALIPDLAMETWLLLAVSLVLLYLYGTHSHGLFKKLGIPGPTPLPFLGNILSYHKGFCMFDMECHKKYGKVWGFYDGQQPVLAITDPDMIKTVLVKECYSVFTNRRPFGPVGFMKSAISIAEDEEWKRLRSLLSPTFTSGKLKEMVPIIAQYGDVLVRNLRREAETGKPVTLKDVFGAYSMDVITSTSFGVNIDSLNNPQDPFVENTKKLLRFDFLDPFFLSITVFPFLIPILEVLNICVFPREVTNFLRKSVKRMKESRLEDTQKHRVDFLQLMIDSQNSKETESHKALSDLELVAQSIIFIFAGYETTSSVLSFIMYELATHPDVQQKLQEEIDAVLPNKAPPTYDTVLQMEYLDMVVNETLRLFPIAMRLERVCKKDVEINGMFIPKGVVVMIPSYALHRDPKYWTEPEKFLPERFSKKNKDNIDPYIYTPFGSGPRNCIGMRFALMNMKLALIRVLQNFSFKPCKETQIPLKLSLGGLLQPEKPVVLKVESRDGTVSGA

Mus musculus [7] = assay: Antinociceptive activity in mouse hind paw assessed as inhibition of formalin-induced nociceptive behavior at 3 mg/kg, ip administered 15 mins prior to formalin challenge; assay type: functional, organism-based; design: dose 3 mg/kg
How it was run: as §1

Mus musculus [8] = assay: Antinociceptive activity in mouse hind paw assessed as inhibition of formalin-induced nociceptive behavior at 1 to 3 mg/kg, ip administered 15 mins prior to formalin challenge in presence of CB2 selective agonist JWH133; assay type: functional, organism-based
How it was run: as §1

Sequence of Cannabinoid receptor 1 (P21554 whole entry): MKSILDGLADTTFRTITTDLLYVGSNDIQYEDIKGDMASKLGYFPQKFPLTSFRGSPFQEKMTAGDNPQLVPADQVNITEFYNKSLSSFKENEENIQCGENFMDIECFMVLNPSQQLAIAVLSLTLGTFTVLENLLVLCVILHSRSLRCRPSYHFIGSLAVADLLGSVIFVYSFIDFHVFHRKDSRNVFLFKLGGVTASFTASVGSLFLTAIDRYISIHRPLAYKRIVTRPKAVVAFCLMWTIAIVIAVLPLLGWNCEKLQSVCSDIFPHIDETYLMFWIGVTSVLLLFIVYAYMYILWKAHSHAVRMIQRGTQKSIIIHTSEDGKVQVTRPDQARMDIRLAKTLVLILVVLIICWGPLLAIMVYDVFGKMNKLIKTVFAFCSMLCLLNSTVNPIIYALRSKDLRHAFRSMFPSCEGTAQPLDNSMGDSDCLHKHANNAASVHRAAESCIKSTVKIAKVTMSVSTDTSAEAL

`CCCCCn1cc(C(=O)N[C@H]2C(C)(C)[C@H]3CC[C@]2(C)C3)c(=O)c2cc(-c3ccco3)ccc21` showed a Ki (Cannabinoid receptor 1) of 480 nM, a Ki (Cannabinoid receptor 2 [1]) of 2.4 nM and a Selectivity Index (Homo sapiens) of 200.

In the case of `CCCCCn1cc(C(=O)NC2CCCCC2)c(=O)c2cc(Br)ccc21`, the Ki (Cannabinoid receptor 1) is reported as 1700 nM, the Ki (Cannabinoid receptor 2 [1]) is reported as 900 nM and the Selectivity Index (Homo sapiens) is reported as 2.

`CCCCCn1cc(C(=O)NC23CC4CC(CC(C4)C2)C3)c(=O)c2cc(-c3cc(C)c(OC)c(C)c3)ccc21` showed a Ki (Cannabinoid receptor 1) of 510 nM, a Ki (Cannabinoid receptor 2 [1]) of 21.5 nM and a Selectivity Index (Homo sapiens) of 24.

`CCCCCn1cc(C(=O)N[C@H]2C(C)(C)[C@H]3CC[C@]2(C)C3)c(=O)c2cc(Br)ccc21` was tested, and the Ki (Cannabinoid receptor 1) was 2.8 nM, the Ki (Cannabinoid receptor 2 [1]) was 5 nM and the Selectivity Index (Homo sapiens) was 0.6.

`CCCCCn1cc(C(=O)NC23CC4CC(CC(C4)C2)C3)c(=O)c2cc([S+]([O-])c3ccccc3)ccc21` (centres undefined) showed a Ki (Cannabinoid receptor 1) of 460 nM, a Ki (Cannabinoid receptor 2 [1]) of 73.2 nM and a Selectivity Index (Homo sapiens) of 6.

`C=CCCn1cc(C(=O)NC23CC4CC(CC(C4)C2)C3)c(=O)c2cc(-c3ccco3)ccc21` was tested, and the Ki (Cannabinoid receptor 1) was greater than 10000 nM, the Ki (Cannabinoid receptor 2 [1]) was 4.4 nM and the Selectivity Index (Homo sapiens) was greater than 2270.

`CCCCCn1cc(C(=O)NC23CC4CC(CC(C4)C2)C3)c(=O)c2cc(-c3ccc(OC)nc3)ccc21` was tested, and the Ki (Cannabinoid receptor 1) was greater than 10000 nM, the Ki (Cannabinoid receptor 2 [1]) was 59.3 nM and the Selectivity Index (Homo sapiens) was greater than 169.

With `CCCCCn1cc(C(=O)NC23CC4CC(CC(C4)C2)C3)c(=O)c2cc(C3=CCCCC3)ccc21` the Ki (Cannabinoid receptor 1) was greater than 10000 nM, the Ki (Cannabinoid receptor 2 [1]) was 8.3 nM and the Selectivity Index (Homo sapiens) was greater than 1200.

For `CCCCCn1cc(C(=O)NC23CC4CC(CC(C4)C2)C3)c(=O)c2cc(-c3ccc(Cl)s3)ccc21`, the Ki (Cannabinoid receptor 1) was greater than 10000 nM, the Ki (Cannabinoid receptor 2 [1]) was 44.8 nM and the Selectivity Index (Homo sapiens) was greater than 223.

`CCCCCn1cc(C(=O)NC23CC4CC(CC(C4)C2)C3)c(=O)c2cc(-c3ccc4cc(OC)ccc4c3)ccc21` was tested, and the Ki (Cannabinoid receptor 1) was 360 nM, the Ki (Cannabinoid receptor 2 [1]) was 52.6 nM and the Selectivity Index (Homo sapiens) was 7.

`COc1ccc(C(=O)c2c(C)n(CCN3CCOCC3)c3cc(I)ccc23)cc1` was tested, and the Activity (Mus musculus [2]) was “inactive”.

`CCCCCn1cc(C(=O)NC23CC4CC(CC(C4)C2)C3)c(=O)c2cc(Cc3ccc(Cl)cc3Cl)ccc21` was tested, and the Ki (Cannabinoid receptor 1) was greater than 10000 nM, the Ki (Cannabinoid receptor 2 [1]) was 3880 nM and the Selectivity Index (Homo sapiens) was greater than 3.

For `CCCCCn1cc(C(=O)NC23CC4CC(CC(C4)C2)C3)c(=O)c2cc(-c3ccc(F)cc3F)ccc21`, the Ki (Cannabinoid receptor 1) was greater than 10000 nM, the Ki (Cannabinoid receptor 2 [1]) was 16 nM and the Selectivity Index (Homo sapiens) was greater than 625.

With `CCCCCn1cc(C(=O)NC23CC4CC(CC(C4)C2)C3)c(=O)c2cc(-c3ccco3)ccc21` the Ki (Cannabinoid receptor 1) was greater than 10000 nM, the Ki (Cannabinoid receptor 2 [1]) was 0.7 nM and the Selectivity Index (Homo sapiens) was greater than 14300. The Activity (Cannabinoid receptor 2 [3]) was “Active”, the Activity (Mus musculus [4]) was “Active” and the Emax (Cannabinoid receptor 2 [5]) was 13.9%. For the same molecule, the Activity (Cannabinoid receptor 2 [6]) was “inactive” and the activity at 1 h (CYP3A4) was 4%.

`CCCCCn1cc(C(=O)NC23CC4CC(CC(C4)C2)C3)c(=O)c2cc(/C=C/C(C)(C)C)ccc21` was tested, and the Ki (Cannabinoid receptor 1) was greater than 10000 nM, the Ki (Cannabinoid receptor 2 [1]) was 71.6 nM and the Selectivity Index (Homo sapiens) was greater than 140.

`CCCCCn1cc(C(=O)NC23CC4CC(CC(C4)C2)C3)c(=O)c2cc(-c3cccs3)ccc21` gave a Ki (Cannabinoid receptor 1) greater than 10000 nM, a Ki (Cannabinoid receptor 2 [1]) of 2.3 nM and a Selectivity Index (Homo sapiens) greater than 4350.

Work on `CCCCCn1cc(C(=O)NC23CC4CC(CC(C4)C2)C3)c(=O)c2cc(CCc3ccccc3)ccc21` yielded a Ki (Cannabinoid receptor 1) greater than 10000 nM, a Ki (Cannabinoid receptor 2 [1]) of 56.6 nM and a Selectivity Index (Homo sapiens) greater than 177. For the same molecule, the Activity (Mus musculus [7]) was “inactive”.

`C#CCn1cc(C(=O)NC23CC4CC(CC(C4)C2)C3)c(=O)c2cc(Br)ccc21` was tested, and the Ki (Cannabinoid receptor 1) was 3210 nM, the Ki (Cannabinoid receptor 2 [1]) was 49.8 nM and the Selectivity Index (Homo sapiens) was 64.

Work on `CCCCCn1cc(C(=O)NC23CC4CC(CC(C4)C2)C3)c(=O)c2cc(C#Cc3ccccc3)ccc21` yielded a Ki (Cannabinoid receptor 1) greater than 10000 nM, a Ki (Cannabinoid receptor 2 [1]) of 343 nM and a Selectivity Index (Homo sapiens) greater than 29.

For `CCCCCn1cc(C(=O)NC23CC4CC(CC(C4)C2)C3)c(=O)c2cc(C3CCCCC3)ccc21`, the Ki (Cannabinoid receptor 1) was greater than 10000 nM, the Ki (Cannabinoid receptor 2 [1]) was 7.3 nM and the Selectivity Index (Homo sapiens) was greater than 1370. For the same molecule, the Activity (Mus musculus [4]) was “inactive” and the Activity (Mus musculus [8]) was “Active”.

`CCCCCn1cc(C(=O)NC23CC4CC(CC(C4)C2)C3)c(=O)c2cc(-n3ccnc3)ccc21` gave a Ki (Cannabinoid receptor 1) greater than 10000 nM, a Ki (Cannabinoid receptor 2 [1]) of 8 nM and a Selectivity Index (Homo sapiens) greater than 1250.

`CCCCCn1cc(C(=O)NC23CC4CC(CC(C4)C2)C3)c(=O)c2cc(-c3ccc(Cl)cc3)ccc21` showed a Ki (Cannabinoid receptor 1) greater than 10000 nM, a Ki (Cannabinoid receptor 2 [1]) of 11 nM and a Selectivity Index (Homo sapiens) greater than 909.

Molecule `CCCCCn1cc(C(=O)NC23CC4CC(CC(C4)C2)C3)c(=O)c2cc(CC)ccc21` has a Ki (Cannabinoid receptor 1) of 900 nM, a Ki (Cannabinoid receptor 2 [1]) of 16.9 nM and a Selectivity Index (Homo sapiens) of 53.

In the case of `C=CCn1cc(C(=O)NC23CC4CC(CC(C4)C2)C3)c(=O)c2cc(-c3ccco3)ccc21`, the Ki (Cannabinoid receptor 1) is reported as greater than 10000 nM, the Ki (Cannabinoid receptor 2 [1]) is reported as 59 nM and the Selectivity Index (Homo sapiens) is reported as greater than 169.

`C#Cc1ccc2c(c1)c(=O)c(C(=O)NC13CC4CC(CC(C4)C1)C3)cn2CCCCC` was tested, and the Ki (Cannabinoid receptor 1) was greater than 10000 nM, the Ki (Cannabinoid receptor 2 [1]) was 8.8 nM and the Selectivity Index (Homo sapiens) was greater than 1140.

`CCCCCn1cc(C(=O)NC23CC4CC(CC(C4)C2)C3)c(=O)c2cc(-c3ccc(-c4ccccc4)cc3)ccc21` gave a Ki (Cannabinoid receptor 1) greater than 10000 nM, a Ki (Cannabinoid receptor 2 [1]) of 181 nM and a Selectivity Index (Homo sapiens) greater than 55.

In the case of `CCCCCn1cc(C(=O)NC23CC4CC(CC(C4)C2)C3)c(=O)c2cc(-n3cccc3)ccc21`, the Ki (Cannabinoid receptor 1) is reported as 29.7 nM, the Ki (Cannabinoid receptor 2 [1]) is reported as 0.7 nM and the Selectivity Index (Homo sapiens) is reported as 42.

For `CCCCCn1cc(C(=O)NC23CC4CC(CC(C4)C2)C3)c(=O)c2cc(S(=O)(=O)c3ccccc3)ccc21`, the Ki (Cannabinoid receptor 1) was greater than 10000 nM, the Ki (Cannabinoid receptor 2 [1]) was 65.9 nM and the Selectivity Index (Homo sapiens) was greater than 152.

With `CCCCCn1cc(C(=O)NC23CC4CC(CC(C4)C2)C3)c(=O)c2cc(-c3c(C)noc3C)ccc21` the Ki (Cannabinoid receptor 1) was greater than 10000 nM, the Ki (Cannabinoid receptor 2 [1]) was 126 nM and the Selectivity Index (Homo sapiens) was greater than 80.

In the case of `CCCCCn1cc(C(=O)NC23CC4CC(CC(C4)C2)C3)c(=O)c2cc(-c3cnn(CC(C)C)c3)ccc21`, the Ki (Cannabinoid receptor 1) is reported as 246 nM, the Ki (Cannabinoid receptor 2 [1]) is reported as 51 nM and the Selectivity Index (Homo sapiens) is reported as 5.

In the case of `CCCCCn1cc(C(=O)NC23CC4CC(CC(C4)C2)C3)c(=O)c2cc(I)ccc21`, the Ki (Cannabinoid receptor 1) is reported as 2080 nM, the Ki (Cannabinoid receptor 2 [1]) is reported as 20.6 nM and the Selectivity Index (Homo sapiens) is reported as 101.

With `CCCCCn1cc(C(=O)NC23CC4CC(CC(C4)C2)C3)c(=O)c2cc(/C=C/c3ccccc3)ccc21` the Ki (Cannabinoid receptor 1) was greater than 10000 nM, the Ki (Cannabinoid receptor 2 [1]) was 65.4 nM and the Selectivity Index (Homo sapiens) was greater than 153.

`CCCCCn1cc(C(=O)NC23CC4CC(CC(C4)C2)C3)c(=O)c2cc(-c3ccc(O)cc3)ccc21` gave a Ki (Cannabinoid receptor 1) greater than 10000 nM, a Ki (Cannabinoid receptor 2 [1]) of 4.2 nM and a Selectivity Index (Homo sapiens) greater than 2380. The Activity (Mus musculus [4]) was “Active” and the Activity (Mus musculus [8]) was “inactive”.

Work on `CCCCCn1cc(C(=O)NN2CCCCC2)c(=O)c2cc(Br)ccc21` yielded a Ki (Cannabinoid receptor 1) of 1900 nM, a Ki (Cannabinoid receptor 2 [1]) of 400 nM and a Selectivity Index (Homo sapiens) of 5.

`CCCCCn1cc(C(=O)NC23CC4CC(CC(C4)C2)C3)c(=O)c2cc(-c3ccc(C#N)cc3)ccc21` showed a Ki (Cannabinoid receptor 1) greater than 10000 nM, a Ki (Cannabinoid receptor 2 [1]) of 41.9 nM and a Selectivity Index (Homo sapiens) greater than 239. For the same molecule, the Activity (Mus musculus [4]) was “Active”.
